How the values were obtained:
Assay type in all cases: functional
IGROV-1 = assay: Anticancer activity against human IGROV1 cells assessed as mean cell growth at 10^-5 M after 48 hrs by SRB assay
Method in brief: (§1)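 NCI-60 primary screen run to the US NCI protocol. Compound added at a single concentration of 10^-5 M and cultures incubated 48 h. The end point was sulforhodamine B (SRB) protein staining, reported as percent growth of treated cells relative to untreated control cells.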

T47D = assay: Anticancer activity against human T47D cells assessed as mean cell growth at 10^-5 M after 48 hrs by SRB assay; method in brief: as §1
MDA-MB-468 = assay: Anticancer activity against human MDA-MB-468 cells assessed as mean cell growth at 10^-5 M after 48 hrs by SRB assay; method in brief: as §1
MCF7 = assay: Anticancer activity against human MCF7 cells assessed as mean cell growth at 10^-5 M after 48 hrs by SRB assay; method in brief: as §1
DU-145 = assay: Anticancer activity against human DU145 cells assessed as mean cell growth at 10^-5 M after 48 hrs by SRB assay; method in brief: as §1
SR = assay: Anticancer activity against human SR cells assessed as mean cell growth at 10^-5 M after 48 hrs by SRB assay; method in brief: as §1
NCI-H522 = assay: Anticancer activity against human NCI-H522 cells assessed as mean cell growth at 10^-5 M after 48 hrs by SRB assay; method in brief: as §1
ACHN = assay: Anticancer activity against human ACHN cells assessed as mean cell growth at 10^-5 M after 48 hrs by SRB assay; method in brief: as §1
A498 = assay: Anticancer activity against human A498 cells assessed as mean cell growth at 10^-5 M after 48 hrs by SRB assay; method in brief: as §1
COLO 205 = assay: Anticancer activity against human COLO205 cells assessed as mean cell growth at 10^-5 M after 48 hrs by SRB assay; method in brief: as §1

CN1C(=O)/C(=C/c2nc(-c3cccc(F)c3)n3ccccc23)c2ccccc21
Activity (IGROV-1): 70.98%

CN1C(=O)/C(=C/c2nc(-c3ccccc3)n3ccccc23)c2ccccc21
Activity (T47D): 85.21%

O=C1Nc2ccccc2/C1=C\c1nc(-c2ccccc2)n2ccccc12
Activity (MDA-MB-468): 87.51%

COc1ccc(-c2nc(/C=C3/C(=O)Nc4ccc(F)cc43)c3ccccn23)cc1
Activity (MCF7): 101.96%

O=C1Nc2ccc(F)cc2/C1=C\c1nc(-c2ccccc2F)n2ccccc12
Activity (DU-145): 80.9%

COc1ccc(-c2nc(/C=C3/C(=O)N(C)c4ccccc43)c3ccccn23)cc1
Activity (SR): 77.31%

O=C1Nc2ccccc2/C1=C\c1nc(-c2ccc(F)cc2)n2ccccc12
Activity (MDA-MB-468): 39.31%

COc1cc(-c2nc(/C=C3/C(=O)N(C)c4ccccc43)c3ccccn23)cc(OC)c1OC
Activity (SR): 98.17%

Cc1ccc(-c2nc(/C=C3/C(=O)Nc4ccccc43)c3ccccn23)cc1
Activity (DU-145): 78.55%

Cc1ccc(-c2nc(/C=C3/C(=O)Nc4ccc(F)cc43)c3ccccn23)cc1
Activity (DU-145): 74.57%

CN1C(=O)/C(=C/c2nc(-c3ccccc3F)n3ccccc23)c2ccccc21
Activity (DU-145): 84.72%

COc1ccc(-c2nc(/C=C3/C(=O)N(C)c4ccccc43)c3ccccn23)cc1OC
Activity (NCI-H522): 103.43%

COc1ccc(-c2nc(/C=C3/C(=O)Nc4ccccc43)c3ccccn23)cc1OC
Activity (MCF7): 82.66%

COc1ccc(-c2nc(/C=C3/C(=O)Nc4ccccc43)c3ccccn23)cc1
Activity (ACHN): 72.54%

Cc1ccc(-c2nc(/C=C3/C(=O)N(C)c4ccc(F)cc43)c3ccccn23)cc1
Activity (NCI-H522): 99.39%

O=C1Nc2ccc(F)cc2/C1=C\c1nc(-c2ccc(F)cc2)n2ccccc12
Activity (A498): 97.53%

CN1C(=O)/C(=C/c2nc(-c3ccccc3F)n3ccccc23)c2cc(F)ccc21
Activity (COLO 205): 99.95%
